This note sets out measurements from ChEMBL document CHEMBL1149798, “Synthesis, computational study and cytotoxic activity of new 4-hydroxycoumarin derivatives” (Eur J Med Chem, 2008).

One test relates to HL-60. In words: Cytotoxicity against human HL60 cells after 72 hrs by MTT assay. Format: functional, cell-based. To be noted: HL-60, 72 h. The method in brief:
(§1)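 Exponentially growing cells were seeded at 3.5 × 10⁵ cells/ml (adherent EJ) or 1 × 10⁵ cells/ml (suspension HL-60), grown 24 h, then exposed continuously for 72 h. Drugs came from fresh DMSO stocks diluted in medium to ≤0.5% final DMSO, with eight wells per concentration. MTT (10 mg/ml PBS stock) was added for 4 h at 37 °C, formazan dissolved in 5% HCOOH/2-propanol, and read at 580 nm. IC50 was taken from a sigmoidal non-linear fit of survival as % of untreated control.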

The nature of test [1]: Cytotoxicity against human […] cells after 72 hrs by MTT assay. The class given is functional, cell-based. A digest of the protocol: as §1
On the technique in general: Tetrazolium assays rely on reduction of a dye to a coloured formazan, in cell work by metabolically active cells.

For test [2], the system named is Strongylocentrotus purpuratus. In words: Inhibition of Strongylocentrotus purpuratus embryos cleavage at 10 uM. Format: functional.

Molecules are shown by their SMILES.

The term IC50 denotes the concentration needed to halve the response being measured. Read a high IC50 as weaker potency in that assay. The inhibition is the percentage by which the read-out fell short of the control. Lower therefore signals a response near the control.

Consider `CCOC(=O)C(C(C)=O)C(c1ccc(O)c(O)c1)c1c(O)c2ccccc2oc1=O` (stereo not drawn), for which the 50% inhibitory concentration (IC50) in the test on HL-60 stood at 35.1 µM; in test [1], 116 µM.
`CCOC(=O)C(C(C)=O)C(c1ccc(C(=O)O)cc1)c1c(O)c2ccccc2oc1=O` (stereo not drawn): the IC50 (in the test on HL-60; in test [1]) was over 200 µM throughout.
Regarding `CCOC(=O)C(C(C)=O)C(c1cccc([N+](=O)[O-])c1)c1c(O)c2ccccc2oc1=O` (stereo not drawn), the half-maximal inhibitory concentration (IC50) came to 90.8 µM in the test on HL-60 and 172 µM in test [1].
The matching figures for `CCOC(=O)C(C(C)=O)C(c1ccc([N+](=O)[O-])cc1)c1c(O)c2ccccc2oc1=O` (stereo not drawn): over 200 µM and over 200 µM.
With `CCOC(=O)C(C(C)=O)C(c1ccc(O)cc1)c1c(O)c2ccccc2oc1=O` (stereo not drawn), the IC50 (with HL-60; in test [1]) was over 200 µM in each case.
As to `O=c1oc2ccccc2c(O)c1Cc1c(O)c2ccccc2oc1=O` [DICUMAROL], the inhibition at 10 µM in test [2] came to 50%.
On to `N[C@@H](Cc1ccc(N(CCCl)CCCl)cc1)C(=O)O` [MELPHALAN], for which the IC50 with HL-60 was 11.4 µM; in test [1], 22.1 µM.
